Laboratory results from ChEMBL document CHEMBL4392863, “Spongian Diterpenes Including One with a Rearranged Skeleton from the Marine Sponge Spongia officinalis” (J Nat Prod, 2019).

Legend:
[1] = Cytotoxicity against mouse RAW264.7 cells assessed as reduction in cell viability incubated for 24 hrs by MTT assay; format: cell-based
RAW264.7 = assay: Anti-inflammatory activity in mouse RAW264.7 cells assessed as inhibition of LPS-induced NO production pre-incubated for 2 hrs before LPS stimulation for 24 hrs by nitrate/nitrite assay; format: functional, cell-based
Summary of the method: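 LPS-stimulated RAW264.7 macrophages were used following an earlier published protocol. Compounds from 30 mM DMSO stocks were diluted at room temperature to final test concentrations of 1−60 μM. NG-methyl-L-arginine acetate salt in DMSO served as the positive control. Inhibition of nitric oxide production was expressed as IC50.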

IC50 (RAW264.7) [µM] | Compound | CC50 at 24 h [1] [µM]
22 | CO[C@@H]1O[C@H](OC)C2=C1CC[C@H]1[C@@]2(CO)CC[C@@H]2[C@]1(C)CC(=O)[C@H](O)[C@]2(C)CO | > 60
32 | C[C@]12[C@@H](O)[C@]3(O)C(=O)OC[C@]3(C)[C@@H]1CC[C@@]1(CO)c3cocc3CC[C@@H]12 | > 60
> 60 | C[C@]12C[C@@H](O)C(=O)[C@](C)(CO)[C@@H]1CC[C@@]1(CO)c3cocc3CC[C@@H]12 | > 60
20 | C[C@]12CC(=O)[C@H](O)[C@](C)(CO)[C@@H]1CC[C@@]1(CO)c3cocc3CC[C@@H]12 | > 60
12 | CC(=O)OC[C@@]12CC[C@@H]3[C@](C)(CC(=O)[C@@H](O)[C@]3(C)CO)[C@H]1CCc1cocc12 | > 60
15 | CC(=O)OC[C@@]12CC[C@@H]3[C@](C)(CC(=O)[C@H](O)[C@]3(C)CO)[C@H]1CCc1cocc12 | > 60
12 | CCO[C@H]1OC(=O)C2=C1[C@]1(CO)CC[C@@H]3[C@](C)(CC(=O)[C@H](O)[C@]3(C)CO)[C@H]1CC2 | > 60
17 | CNC(=N)NCCC[C@H](N)C(=O)O [TILARGININE ACETATE] | –
